Results on five molecules are retold here after ChEMBL document CHEMBL1122497, “A polymeric drug for treatment of inflammatory bowel disease” (1983).

“And” between values parts separate entries of the source, which are not always exact repeats. Equal entries are not always repeated.

The species entered for assay [1] is Cavia porcellus. Kind of assay: Tested for cecal ulceration with mortality at 60 umol concentration of compound. It is filed as functional. The gist of the method: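 Male Hartley guinea pigs (242-265 g, groups of 20) gavaged twice daily with 60 µmol doses as solution or suspension for 3 days. They were then given 5 wt % sterile degraded carrageenan as sole drinking fluid while dosing continued. Diarrhoea was checked twice daily and weight every 3 days. The study ended after 24 days of carrageenan, with necropsy and blind histology scored against untreated controls (Student's t test).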

The species named for assay [2] is Cavia porcellus. Kind of assay: Tested for weight loss in guinea pig at 60 umol concentration of compound. It is filed as functional. An outline of the steps:
(§1)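 Male Hartley guinea pigs (242-265 g), groups of 20, were gavaged twice daily with agent solutions or suspensions for 3 days. Then 5 wt % sterile degraded carrageenan was given as the sole drinking fluid, with dosing continued. Diarrhea was checked twice daily, body weight every 3 days, and necropsy done after 24 days of carrageenan.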

For assay [3], the species on record is Cavia porcellus. Kind of assay: Tested for mean score after quantitative histological evaluation result in guinea pig. It is filed as functional. More on the design: scale not given here. An outline of the steps:
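Carrageenan colitis in male Hartley guinea pigs: 3 days of twice-daily gavage, then 5 wt % degraded carrageenan drinking water for 24 days with dosing continued. All animals, including early deaths, were scored histologically, reviewed blind by two evaluators. Total points per group were averaged and compared with untreated controls by Student's t test.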

Assay [4] is filed under the species Cavia porcellus. Put plainly: Tested for cecal ulceration in necropsy at 60 umol concentration of compound. It is filed as functional. The gist of the method:
as §1

For assay [5], the species on record is Cavia porcellus. Put plainly: Tested for cecal ulceration in diarrhea at 60 umol concentration of compound. It is filed as functional. The gist of the method: as §1
The species named for assay [6] is Rattus norvegicus. Put plainly: Tested for peak serum concentration in rat 4. It is filed as functional, organism-based. The gist of the method:
(§2)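 Nonfasted female Sim:(SD)fBr rats (200-300 g), acclimated 72 h in metabolism cages, got a single oral dose (20 mg polymer or 16 mg SASP) as aqueous solution or suspension. Blood, urine and feces were collected to 96 h. Samples were β-glucuronidase-treated (37 °C, 18 h), acetylated, extracted and read fluorimetrically (ex 295, em 460 nm) against N-Ac-ASA standards.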

The species named for assay [7] is Rattus norvegicus. Kind of assay: Tested for peak serum concentration in rat 5. It is filed as functional, organism-based. The gist of the method: as §2
Assay [8] is filed under the species Rattus norvegicus. Put plainly: Tested for peak serum concentration in rat 6. It is filed as functional, organism-based. The gist of the method: as §2
The species named for assay [9] is Rattus norvegicus. Kind of assay: Tested for peak serum concentration in rat. It is filed as functional, organism-based. The gist of the method:
as §2

Assay [10] relates to Rattus norvegicus. Put plainly: Tested for total administered dose in rat 5. It is filed as functional. The gist of the method: as §2
Assay [11] deals with Rattus norvegicus. Kind of assay: Tested for peak serum concentration in feces after mean oral administered dose in rat. It is filed as functional. An outline of the steps: as §2
Assay [12] relates to Rattus norvegicus. Put plainly: Tested for total administered dose in rat 4. It is filed as functional. The gist of the method:
(§3)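 Nonfasted female Sim:(SD)fBr rats (200-300 g), acclimated 72 h to metabolism cages, got one oral dose as aqueous solution or suspension. Blood, urine and feces were collected to 96 h. Samples were hydrolysed with β-glucuronidase (pH 6.9, 37 °C, 18 h), acetylated, extracted with 4-methyl-2-pentanone and back-extracted into pH 6.0 buffer. Total 5-ASA plus metabolites were read fluorimetrically (ex 295, em 460 nm) against N-Ac-ASA standards.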

Assay [13] relates to Rattus norvegicus. Put plainly: (§4) Tested for peak serum concentration in feces after oral administered dose in rat 6. It is filed as functional. An outline of the steps:
as §3

The test system of assay [14] is Rattus norvegicus. Put plainly: Tested for peak serum concentration in urine after mean oral administered dose in rat. It is filed as functional. An outline of the steps: as §2
The subject of assay [15] is Rattus norvegicus. Put plainly: Tested for peak serum concentration in urine after oral administered dose in rat 4. It is filed as functional. An outline of the steps:
as §2

The test system of assay [16] is Rattus norvegicus. Put plainly: Tested for peak serum concentration in urine after oral administered dose in rat 5. It is filed as functional. The gist of the method:
as §2

Assay [17] deals with Rattus norvegicus. The assay is described as §4. It is filed as functional. The gist of the method: as §2
This is another data set of the same source.

In assay [18] the test system is Rattus norvegicus. Kind of assay: Tested for peak serum concentration in urine after oral administered dose in rat 6. It is filed as functional. An outline of the steps: as §2
In assay [19] the test system is Rattus norvegicus. Put plainly: Tested for peak serum concentration in feces after oral administered dose in rat 5. It is filed as functional. The gist of the method:
as §3

The test system of assay [20] is Rattus norvegicus. Kind of assay: Tested for peak serum concentration in feces after oral administered dose in rat 4. It is filed as functional. An outline of the steps:
as §2

For assay [21], the system named is Rattus norvegicus. Put plainly: Tested for total administered dose in rat 2. It is filed as functional. The gist of the method:
as §2

Assay [22] relates to Rattus norvegicus. Kind of assay: Tested for peak serum concentration in urine after oral administered dose in rat 2. It is filed as functional. An outline of the steps:
as §2

In assay [23] the test system is Rattus norvegicus. Put plainly: Tested for peak serum concentration in urine after oral administered dose in rat 3. It is filed as functional. An outline of the steps:
as §2

Assay [24] relates to Rattus norvegicus. Kind of assay: (§5) Tested for peak serum concentration in feces after oral administered dose in rat 3. It is filed as functional. The gist of the method:
as §2

Assay [25] concerns Rattus norvegicus. Kind of assay: Tested for peak serum concentration in feces after oral administered dose in rat 2. It is filed as functional. The gist of the method: as §2
Assay [26] deals with Rattus norvegicus. Kind of assay: Tested for peak serum concentration in feces after oral administered dose in rat 1. It is filed as functional. The gist of the method: as §2
Assay [27] concerns Rattus norvegicus. Put plainly: Tested for peak serum concentration in urine after oral administered dose in rat 1. It is filed as functional. The gist of the method: as §2
The test system of assay [28] is Rattus norvegicus. The assay is described as §5. It is filed as functional. An outline of the steps:
as §2
This is another data set of the same source.

Assay [29] concerns Rattus norvegicus. Put plainly: Tested for total administered dose in rat 1. It is filed as functional. The gist of the method:
as §2

Take `Nc1ccc(O)c(C(=O)O)c1` [MESALAMINE]: the Incidence in assay [1] is given as 28%; in assay [4], 83%; in assay [5], 83%. The molecule also displayed a Weight loss in assay [2] of 12 g. The molecule also registered a Mean score in [3] of 2.4.
As to `O=C(O)c1cc(/N=N/c2ccc(S(=O)(=O)Nc3ccccn3)cc2)ccc1O`, the Concentration in [6] was 7.9 nM ml-1; in [7] it was 4 nM ml-1; in assay [8], 4.8 nM ml-1; in assay [9], 2.5 nM ml-1 and 5.6 nM ml-1.
In the case of `O=C(O)c1cc(/N=N/c2ccc(S(=O)(=O)Nc3ccccn3)cc2)ccc1O` [SULFASALAZINE], the values for the Incidence in assay [1], in assay [4] and in [5] were 40%, 90% and 100%, respectively. The Dose in assay [10] stood at 17.2%; in assay [12], 10.7%; in [13] it was 11.4%; in [14] it was 3.7%; in assay [15], 3%; in assay [16], 3.2%. Also, the Dose in assay [17] is recorded as 16.4%; in assay [18], 5%; in assay [19], 14%; in assay [20], 7.7%. This molecule also returned a Weight loss in assay [2] of 44 g. Further, the “Percent of oral dose recovered in feces” value in [11] was 11% and 14.7%. The Mean score in assay [3] stood at 2.68.
Consider `Nc1ccc(S(=O)(=O)Nc2ccccn2)cc1` [SULFAPYRIDINE], for which the Incidence in assay [1] was 15%; in assay [4], 90%; in [5], 80%. For the same molecule, in assay [2], the Weight loss turned out to be 17 g. This molecule showed a Mean score in assay [3] of 3.11.
On to `O=C([O-])c1cc(/N=N/c2ccc(S(=O)(=O)Nc3ccccn3)cc2)ccc1O.[Na+]` [POLYMER OF SULFASALAZINE], for which the figures for the Incidence in [1], in [4] and in assay [5] were 25%, 85% and 85%, respectively. Moreover, the Dose came to 18.9% in assay [21]; 9.5% in [22]; 7.7% in assay [23]; 22% in assay [24]; 9.4% in assay [25]; 8% in assay [14]. The Dose amounted to 5.3% in assay [26], 6.7% in assay [27], 29.7% in assay [28] and 12% in assay [29]. In [2], this molecule registered a Weight loss of 37 g. For the same molecule, the “Percent of oral dose recovered in feces” value in [11] was 12.3% and 20.2%. In addition, the Mean score in assay [3] was determined as 2.16.
